In ChEMBL document CHEMBL1124564, “Ester derivatives of 2,6-bis(1-pyrrolidinylmethyl)-4-benzamidophenol as short-acting antiarrhythmic agents. 1” (J Med Chem, 1989):
≈ marks a conversion by molar mass, not a printed value.

Assays:
[1] = Biological half-life was evaluated in whole human blood; format: ADME, organism-based
Summary of the method: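 Fresh heparinized blood from male volunteers and compound in saline preincubated separately 5 min at 37 °C, then mixed 1:1 (final 25 μg/mL) and shaken at 37 °C for 0, 1, 2.5, 5.0, 10, 20, 30 and 60 min. Stopped with acetonitrile, proteins spun down, supernatant assayed by HPLC on phenyl column. Half-life is the time to 50% loss of compound.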

[2] = organism: Cavia porcellus; assay: Inhibition of acetylstrophantidin induced arrhythmia in guinea pig isolated right atria.; format: functional; conditions: read-out: ED50 (the source's name)
Summary of the method: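 Isolated atrium in prewarmed 37 °C Krebs on an isometric force transducer, tension about 500 mg, equilibrated 1 h. Arrhythmogen (ethanolic stock) added at 5.0 μg/mL, raised to 7.5 μg/mL after 30 min if no arrhythmia. After 45 min, compound given in incremental doses every 20 min. ED is the cumulative dose restoring sinus rhythm for at least 3 min.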

[3] = Distribution coefficient of compound was determined in octanol-water system; format: physicochemical
[4] = organism: Canis familiaris; assay: Inhibition of ouabain induced arrhythmia in the dog.; format: functional, Canis lupus familiaris
Summary of the method: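 Adult male mongrel dogs (10–17 kg) under pentobarbital (30 mg/kg iv), intubated, spontaneous breathing, lead II ECG. Ouabain iv bolus: 40 μg/kg, then 20 μg/kg at 30 min, then 5–10 μg/kg every 15 min until stable ventricular arrhythmia (>95% ectopic complexes) lasted 15 min. Compound infused iv at 0.5 mg/kg per min until sinus rhythm held ≥10 min.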

Row | half-life [1] | Distribution coefficient [3] | Compound | EC50 [2] | Active dose [4]
1 | 2.1 min | – | CCCOC(=O)CCCc1cc(CN2CCCC2)c(O)c(CN2CCCC2)c1 | – | –
2 | – | 19.19 | CCN(CC)CC(=O)Nc1c(C)cccc1C [LIDOCAINE] | 6 µg/mL (≈ 25.6 µM) | 10.1 mg/kg
3 | – | – | CCOC(=O)/C=C/c1ccc(NC(=O)c2cc(CN3CCCC3)c(O)c(CN3CCCC3)c2)cc1 | – | 17.5 mg/kg
4 | – | – | CCOC(=O)CCc1ccc(NC(=O)c2cc(CN3CCCC3)c(O)c(CN3CCCC3)c2)cc1 | – | 10.9 mg/kg
5 | 18.5 min | 0.43 | CCCOC(=O)Cc1cc(CN2CCCC2)c(O)c(CN2CCCC2)c1 | 10.3 µg/mL (≈ 28.6 µM) | 8.8 mg/kg
6 | – | 13.71 | O=C(NCC1CCCCN1)c1cc(OCC(F)(F)F)ccc1OCC(F)(F)F (configuration not stated) [FLECAINIDE] | 6 µg/mL (≈ 14.5 µM) | 2.3 mg/kg
7 | – | 1.47 | CC(C)COC(=O)c1cc(CN2CCCC2)c(O)c(CN2CCCC2)c1 | 2.3 µg/mL (≈ 6.38 µM) | –
8 | – | – | O=C(O)Cc1cc(CN2CCCC2)c(O)c(CN2CCCC2)c1 | > 200 µg/mL | –
9 | 8.7 min | 1.25 | CC(C)COC(=O)Cc1cc(CN2CCCC2)c(O)c(CN2CCCC2)c1 | 5 µg/mL (≈ 13.4 µM) | 11.8 mg/kg
10 | – | – | CCOC(=O)c1ccccc1NC(=O)c1cc(CN2CCCC2)c(O)c(CN2CCCC2)c1 | – | 1.75 mg/kg
11 | – | 0.39 | CC(C)OC(=O)Cc1cc(CN2CCCC2)c(O)c(CN2CCCC2)c1 | 1 µg/mL (≈ 2.77 µM) | –
12 | – | – | O=C(O)CCc1cc(CN2CCCC2)c(O)c(CN2CCCC2)c1 | > 1000 µg/mL | –
13 | – | 0.18 | CCOC(=O)Cc1cc(CN2CCCC2)c(O)c(CN2CCCC2)c1 | 17.2 µg/mL (≈ 49.6 µM) | >7.5 mg/kg
14 | 36.1 min | 0.78 | CCCOC(=O)CCc1cc(CN2CCCC2)c(O)c(CN2CCCC2)c1 | 7 µg/mL (≈ 18.7 µM) | 3 mg/kg
15 | – | 0.37 | CC(C)OC(=O)c1cc(CN2CCCC2)c(O)c(CN2CCCC2)c1 | 11.4 µg/mL (≈ 32.9 µM) | –
16 | 0.77 min | 12.8 | CCCCOC(=O)CCCc1cc(CN2CCCC2)c(O)c(CN2CCCC2)c1 | 0.33 µg/mL (≈ 0.82 µM) | –
17 | – | 0.42 | O=C(Nc1ccccc1)c1cc(CN2CCCC2)c(O)c(CN2CCCC2)c1 | 11 µg/mL (≈ 29 µM) | 2.5 mg/kg
18 | – | 1.12 | CCC(C)OC(=O)c1cc(CN2CCCC2)c(O)c(CN2CCCC2)c1 (configuration not stated) | 6.7 µg/mL (≈ 18.6 µM) | 6.8 mg/kg
19 | – | – | CCOC(=O)c1ccc(NC(=O)c2cc(CN3CCCC3)c(O)c(CN3CCCC3)c2)cc1 | – | 19 mg/kg
20 | 1.96 min | 7.24 | CC(C)COC(=O)CCCc1cc(CN2CCCC2)c(O)c(CN2CCCC2)c1 | 2 µg/mL (≈ 4.97 µM) | –
21 | 9.5 min | 1.5 | CCCCOC(=O)Cc1cc(CN2CCCC2)c(O)c(CN2CCCC2)c1 | 13.3 µg/mL (≈ 35.5 µM) | 7.3 mg/kg
22 | 22.1 min | 2 | CCCCOC(=O)CCc1cc(CN2CCCC2)c(O)c(CN2CCCC2)c1 | 2.5 µg/mL (≈ 6.43 µM) | 11 mg/kg
23 | 25.9 min | 1.54 | CC(C)COC(=O)CCc1cc(CN2CCCC2)c(O)c(CN2CCCC2)c1 | 14 µg/mL (≈ 36 µM) | 5 mg/kg
24 | – | – | O=C(O)c1cc(CN2CCCC2)c(O)c(CN2CCCC2)c1 | > 30 µg/mL | >60 mg/kg
25 | – | 0.62 | CC(C)OC(=O)CCc1cc(CN2CCCC2)c(O)c(CN2CCCC2)c1 | 4 µg/mL (≈ 10.7 µM) | –
